# ChEMBL document CHEMBL3632581, “Dimers of Melampomagnolide B Exhibit Potent Anticancer Activity against Hematological and Solid Tumor Cells” (J Med Chem, 2015)
# Tests used:
# [1] = Antileukemic activity against human AML01 cells after 24 hrs by annexin V/7-AAD staining-based flow cytometric analysis; assay type: functional, cell-based
# Summary of the method: (§1)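 Primary AML specimens from consenting donors, isolated by Ficoll-Paque gradient and sometimes cryopreserved. Cells were held 1 h in serum-free IMDM with 20% BIT 9500, LDL and β-mercaptoethanol before drug (DMSO stock diluted in PBS, ≤0.5% DMSO final). Exposure was 24 h over 0.5-10 μM. Annexin V/7-AAD double-negative cells, normalized to vehicle, gave the EC50. Run in triplicate.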
# [2] = Potency index, ratio of parthenolide EC50 to compound EC50 for human M9-ENL1 cells; assay type: functional
# [3] = Antileukemic activity against human AML05 cells after 24 hrs by annexin V/7-AAD staining-based flow cytometric analysis; assay type: functional, cell-based; summary of the method: as §1
# [4] = Antileukemic activity against human M9-ENL1 cells after 24 hrs by annexin V/7-AAD staining-based flow cytometric analysis; assay type: functional, cell-based
# Summary of the method: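 M9-ENL1 cells in alpha-MEM with 5% human plasma, 20% FBS, SCF, IL-3, IL-7 and FLT3. Drug came from a DMSO stock diluted in PBS (≤0.5% DMSO final), for 24 h over 0.5-10 μM. Cells negative for both annexin V and 7-AAD were taken as non-apoptotic and normalized to vehicle. EC50 read from dose-response curves, triplicate.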
# [5] = Antileukemic activity against human AML02 cells after 24 hrs by annexin V/7-AAD staining-based flow cytometric analysis; assay type: functional, cell-based; summary of the method: as §1
# [6] = Antileukemic activity against human AML03 cells after 24 hrs by annexin V/7-AAD staining-based flow cytometric analysis; assay type: functional, cell-based; summary of the method: as §1
# [7] = Cytotoxicity against hematopoietic progenitor cells isolated from human umbilical cord blood by annexin V staining-based flow cytometric analysis; assay type: cell-based
# Summary of the method: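 Cord-blood mononuclear cells from Ficoll-Paque were plated in serum-free medium, with drug from a DMSO stock (≤0.5% DMSO final). Cells were stained for CD34, CD45 and annexin V. The non-apoptotic fraction (annexin V-negative within the CD34+CD45dim compartment) was normalized to vehicle, and EC50 was fitted where possible. Triplicate.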
# [8] = Antileukemic activity against human AML04 cells after 24 hrs by annexin V/7-AAD staining-based flow cytometric analysis; assay type: functional, cell-based; summary of the method: as §1
SMILES,EC50 [1],Ratio EC50 [2],EC50 [3],EC50 [4],EC50 [5],EC50 [6],EC50 [7],EC50 [8]
C=C1C(=O)O[C@H]2[C@H]1CC/C(COC(=O)NCCCNC(=O)OC/C1=C/CC[C@@]3(C)O[C@H]3[C@H]3OC(=O)C(=C)[C@@H]3CC1)=C\CC[C@@]1(C)O[C@@H]21,2600 nM,2,3700 nM,1000 nM,2300 nM,,,
C=C1C(=O)O[C@H]2[C@H]1CC/C(COC(=O)NCCCCCCNC(=O)OC/C1=C/CC[C@@]3(C)O[C@H]3[C@H]3OC(=O)C(=C)[C@@H]3CC1)=C\CC[C@@]1(C)O[C@@H]21,1600 nM,2,1700 nM,1500 nM,1200 nM,3500 nM,> 10000 nM,3700 nM
C=C1C(=O)O[C@H]2[C@H]1CC/C(COC(=O)NCCCCCCCNC(=O)OC/C1=C/CC[C@@]3(C)O[C@H]3[C@H]3OC(=O)C(=C)[C@@H]3CC1)=C\CC[C@@]1(C)O[C@@H]21,1700 nM,2,2400 nM,1100 nM,1300 nM,5700 nM,> 10000 nM,3600 nM
C=C1C(=O)O[C@H]2[C@H]1CC/C(COC(=O)NCCCCCCCCCNC(=O)OC/C1=C/CC[C@@]3(C)O[C@H]3[C@H]3OC(=O)C(=C)[C@@H]3CC1)=C\CC[C@@]1(C)O[C@@H]21,1900 nM,2,3200 nM,2000 nM,1500 nM,2400 nM,> 10000 nM,3700 nM
C=C1C(=O)O[C@H]2[C@H]1CC/C(COC(=O)NCCCCCCCCCCNC(=O)OC/C1=C/CC[C@@]3(C)O[C@H]3[C@H]3OC(=O)C(=C)[C@@H]3CC1)=C\CC[C@@]1(C)O[C@@H]21,2300 nM,2,3300 nM,2900 nM,2000 nM,2900 nM,> 10000 nM,4200 nM
C=C1C(=O)O[C@H]2[C@H]1CC/C(COC(=O)OCCCCOC(=O)OC/C1=C/CC[C@@]3(C)O[C@H]3[C@H]3OC(=O)C(=C)[C@@H]3CC1)=C\CC[C@@]1(C)O[C@@H]21,930 nM,2,2700 nM,1200 nM,,860 nM,,2700 nM
C=C1C(=O)O[C@H]2[C@H]1CC/C(COC(=O)OCCCCCOC(=O)OC/C1=C/CC[C@@]3(C)O[C@H]3[C@H]3OC(=O)C(=C)[C@@H]3CC1)=C\CC[C@@]1(C)O[C@@H]21,,2,2100 nM,2400 nM,2200 nM,1400 nM,,
C=C1C(=O)O[C@H]2[C@H]1CC/C(COC(=O)OC/C1=C/CC[C@@]3(C)O[C@H]3[C@H]3OC(=O)C(=C)[C@@H]3CC1)=C\CC[C@@]1(C)O[C@@H]21,1600 nM,2,,540 nM,,,,
C=C1C(=O)O[C@@H]2C3O[C@]3(C)CC/C=C(\C)CC[C@@H]12 (some centres not stated),16000 nM,,7000 nM,6000 nM,2500 nM,4700 nM,,8000 nM
